Data taken from paper PMC2193521 (The Journal of Experimental Medicine, 2001).
“Also recorded” adds a separate entry of the source.

Legend:
m6 TCR [1] = type: binding, mouse; details: calculated from the flow cytometry kd, room temperature
In short: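 T2-Ld cells (human lymphoblastoid line expressing Ld, ~3 × 10^6/ml) were loaded with peptide (~1–10 μM final) for 2 h at 37°C. They were stained for 30 min with full-length m6 TCR Drosophila supernatant, washed, and held at room temperature in PBS/1% BSA with F23.2 IgG (~300 μg/ml) as competitor. At timed points, ice-cold washes were done and residual TCR was detected by F23.1-biotin/SAv:PE flow cytometry. n = 2–3.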

m6 TCR [2] = assay: SPR of TCR binding to immobilized null MCMV/L^d/Ig; set-up: species or system mouse; details: PBS, 25°C
In short: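 MCMV-loaded Ld/IgG1 fusion (peptide at 100-fold molar excess, pH 6.5, 37°C 1.5 h; refolded pH 7.4, 4°C 24 h; G-200 repurified) was captured on a CM5 chip coated with rabbit anti-mouse IgG. Drosophila-expressed His6 soluble m6 TCR, Ni-NTA and gel-filtration purified, was injected at several concentrations at 30 μl/min. Responses were blank-surface subtracted; regeneration used 10 mM glycine, pH 1.5.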

Substance: QL9-M5: QL9 variant containing a position five (Phe) substitution (QLSPMPFDL)
- t1/2 of m6 TCR on cell-bound peptide/L^d (m6 TCR [1]): 140 s

Substance: QL9-Y5: QL9 variant with a Tyr substitution for the Phe at position 5 (QLSPYPFDL)
- t1/2 of m6 TCR on cell-bound peptide/L^d (m6 TCR [1]): 1,180 s

Substance: YPHFMPTNL [MCMV]
- TCR binding to peptide/L^d/Ig immobilized on the chip (m6 TCR [2]): not observed; also recorded: undetectable
